{"source": "ChEMBL document CHEMBL5724801", "about": "“EUbOPEN Chemogenomics Library - Multiplex” (2024)", "test_system": "U2OS", "assay": "Multiplex assay against U2OS", "format": "toxicity, cell-based", "conditions": "human", "summary_of_the_method": "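Values for tubulin, mitochondrial-mass and membrane-permeability phenotypes are per cents of cells with healthy nuclei. These cells were identified by CellPathfinder machine-learning gating of live cells that had been stained at seeding with Hoechst33342, BioTracker Green Microtubule Cytoskeleton Dye, MitoTracker Red and Annexin V Alexa Fluor 680 and imaged on a CQ1 microscope at 37°C and 5% CO2 after compound addition. The gating first set Hoechst high-intensity objects apart from normal cells, then split normal cells into healthy, pyknosed or fragmented nuclei, and pyknosed cells into mitotic or apoptotic.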", "key": {"[1]": {"conditions": "12 h, 1 µM, compound concentration 1 uM"}, "[2]": {"conditions": "12 h, 10 µM, compound concentration 10 uM"}, "[3]": {"conditions": "24 h, 1 µM, compound concentration 1 uM"}, "[4]": {"conditions": "24 h, 10 µM, compound concentration 10 uM"}, "[5]": {"conditions": "48 h, 1 µM, compound concentration 1 uM"}, "[6]": {"conditions": "48 h, 10 µM, compound concentration 10 uM"}}, "note": "“And” between values parts separate entries of the source, which are not always exact repeats. Equal values may be shown once."}
{"compound": "O=C(NCCNCC(O)COc1ccc(O)cc1)N1CCOCC1.O=C(NCCNCC(O)COc1ccc(O)cc1)N1CCOCC1.O=C(O)/C=C/C(=O)O", "note": "(stereo unspecified) [XAMOTEROL FUMARATE]", "values": [{"measurement": "Population Apoptotic (%)", "setting": "[1]", "value": "71% and 83%"}, {"measurement": "Population Fragmented Nuclei (%)", "setting": "[1]", "value": "27% and 19%"}, {"measurement": "Population Healthy Nuclei (%)", "setting": "[1]", "value": "66% and 68%"}, {"measurement": "Population Hoechst High Intensity Objects (%)", "setting": "[1]", "value": "2% and 3%"}, {"measurement": "Population Membrane Permeable-Phenotype (%)", "setting": "[1]", "value": "6% and 13%"}, {"measurement": "Population Mitochondria Different-Phenotype (%)", "setting": "[1]", "value": 1, "unit": "%"}, {"measurement": "Population Mitotic Cells (%)", "setting": "[1]", "value": "28% and 16%"}, {"measurement": "Population Normal (%)", "setting": "[1]", "value": "97% and 96%"}, {"measurement": "Population Pyknosed Nuclei (%)", "setting": "[1]", "value": "5% and 11%"}, {"measurement": "Population Tubulin-Different-Phenotype (%)", "setting": "[1]", "value": "2% and 5%"}, {"measurement": "Total Cell Count", "setting": "[1]", "value": "265 and 110"}, {"measurement": "Population Apoptotic (%)", "setting": "[2]", "value": "92% and 100%"}, {"measurement": "Population Fragmented Nuclei (%)", "setting": "[2]", "value": "28% and 15%"}, {"measurement": "Population Healthy Nuclei (%)", "setting": "[2]", "value": "60% and 73%"}, {"measurement": "Population Hoechst High Intensity Objects (%)", "setting": "[2]", "value": "0% and 4%"}, {"measurement": "Population Membrane Permeable-Phenotype (%)", "setting": "[2]", "value": "6% and 4%"}, {"measurement": "Population Mitochondria Different-Phenotype (%)", "setting": "[2]", "value": "2% and 3%"}, {"measurement": "Population Mitotic Cells (%)", "setting": "[2]", "value": "7% and 0%"}, {"measurement": "Population Normal (%)", "setting": "[2]", "value": "99% and 95%"}, {"measurement": "Population Pyknosed Nuclei (%)", "setting": "[2]", "value": 11, "unit": "%"}, {"measurement": "Population Tubulin-Different-Phenotype (%)", "setting": "[2]", "value": "4% and 7%"}, {"measurement": "Total Cell Count", "setting": "[2]", "value": "239 and 118"}, {"measurement": "Population Apoptotic (%)", "setting": "[3]", "value": "85% and 80%"}, {"measurement": "Population Fragmented Nuclei (%)", "setting": "[3]", "value": "24% and 18%"}, {"measurement": "Population Healthy Nuclei (%)", "setting": "[3]", "value": "68% and 69%"}, {"measurement": "Population Hoechst High Intensity Objects (%)", "setting": "[3]", "value": "0% and 1%"}, {"measurement": "Population Membrane Permeable-Phenotype (%)", "setting": "[3]", "value": "5% and 10%"}, {"measurement": "Population Mitochondria Different-Phenotype (%)", "setting": "[3]", "value": "0% and 4%"}, {"measurement": "Population Mitotic Cells (%)", "setting": "[3]", "value": "15% and 20%"}, {"measurement": "Population Normal (%)", "setting": "[3]", "value": "99% and 98%"}, {"measurement": "Population Pyknosed Nuclei (%)", "setting": "[3]", "value": "6% and 11%"}, {"measurement": "Population Tubulin-Different-Phenotype (%)", "setting": "[3]", "value": "1% and 5%"}, {"measurement": "Total Cell Count", "setting": "[3]", "value": "312 and 129"}, {"measurement": "Population Apoptotic (%)", "setting": "[4]", "value": "89% and 78%"}, {"measurement": "Population Fragmented Nuclei (%)", "setting": "[4]", "value": "22% and 16%"}, {"measurement": "Population Healthy Nuclei (%)", "setting": "[4]", "value": "66% and 70%"}, {"measurement": "Population Hoechst High Intensity Objects (%)", "setting": "[4]", "value": 1, "unit": "%"}, {"measurement": "Population Membrane Permeable-Phenotype (%)", "setting": "[4]", "value": 6, "unit": "%"}, {"measurement": "Population Mitochondria Different-Phenotype (%)", "setting": "[4]", "value": 2, "unit": "%"}, {"measurement": "Population Mitotic Cells (%)", "setting": "[4]", "value": "10% and 21%"}, {"measurement": "Population Normal (%)", "setting": "[4]", "value": 98, "unit": "%"}, {"measurement": "Population Pyknosed Nuclei (%)", "setting": "[4]", "value": "10% and 12%"}, {"measurement": "Population Tubulin-Different-Phenotype (%)", "setting": "[4]", "value": "2% and 6%"}, {"measurement": "Total Cell Count", "setting": "[4]", "value": "270 and 152"}, {"measurement": "Population Apoptotic (%)", "setting": "[5]", "value": "90% and 91%"}, {"measurement": "Population Fragmented Nuclei (%)", "setting": "[5]", "value": "18% and 23%"}, {"measurement": "Population Healthy Nuclei (%)", "setting": "[5]", "value": "75% and 62%"}, {"measurement": "Population Hoechst High Intensity Objects (%)", "setting": "[5]", "value": "1% and 2%"}, {"measurement": "Population Membrane Permeable-Phenotype (%)", "setting": "[5]", "value": "4% and 6%"}, {"measurement": "Population Mitochondria Different-Phenotype (%)", "setting": "[5]", "value": "2% and 3%"}, {"measurement": "Population Mitotic Cells (%)", "setting": "[5]", "value": "9% and 8%"}, {"measurement": "Population Normal (%)", "setting": "[5]", "value": "98% and 97%"}, {"measurement": "Population Pyknosed Nuclei (%)", "setting": "[5]", "value": "6% and 13%"}, {"measurement": "Population Tubulin-Different-Phenotype (%)", "setting": "[5]", "value": "2% and 4%"}, {"measurement": "Total Cell Count", "setting": "[5]", "value": "472 and 171"}, {"measurement": "Population Apoptotic (%)", "setting": "[6]", "value": "89% and 94%"}, {"measurement": "Population Fragmented Nuclei (%)", "setting": "[6]", "value": "18% and 17%"}, {"measurement": "Population Healthy Nuclei (%)", "setting": "[6]", "value": "68% and 73%"}, {"measurement": "Population Hoechst High Intensity Objects (%)", "setting": "[6]", "value": "1% and 2%"}, {"measurement": "Population Membrane Permeable-Phenotype (%)", "setting": "[6]", "value": "2% and 4%"}, {"measurement": "Population Mitochondria Different-Phenotype (%)", "setting": "[6]", "value": "1% and 4%"}, {"measurement": "Population Mitotic Cells (%)", "setting": "[6]", "value": "10% and 5%"}, {"measurement": "Population Normal (%)", "setting": "[6]", "value": "98% and 97%"}, {"measurement": "Population Pyknosed Nuclei (%)", "setting": "[6]", "value": "12% and 9%"}, {"measurement": "Population Tubulin-Different-Phenotype (%)", "setting": "[6]", "value": "2% and 6%"}, {"measurement": "Total Cell Count", "setting": "[6]", "value": "392 and 206"}]}
